What is called inhibition is the relative decrease from the control value, in per cent. What is called pIC50 is the negative decadic logarithm of the IC50, by convention in mol/L.

Structures are written as SMILES. pIC50: −log10 of the molar value. The source made the active and inactive calls. No cut-off for these calls is given here.

This note sets out measurements from ChEMBL document CHEMBL4312030, “Synthesis, biological evaluation, and docking study of indole aryl sulfonamides as aromatase inhibitors” (Eur J Med Chem, 2020).

The target of experiment [1] is T1, Aromatase (Homo sapiens, UniProt P11511).
T1 sequence (P11511 whole entry): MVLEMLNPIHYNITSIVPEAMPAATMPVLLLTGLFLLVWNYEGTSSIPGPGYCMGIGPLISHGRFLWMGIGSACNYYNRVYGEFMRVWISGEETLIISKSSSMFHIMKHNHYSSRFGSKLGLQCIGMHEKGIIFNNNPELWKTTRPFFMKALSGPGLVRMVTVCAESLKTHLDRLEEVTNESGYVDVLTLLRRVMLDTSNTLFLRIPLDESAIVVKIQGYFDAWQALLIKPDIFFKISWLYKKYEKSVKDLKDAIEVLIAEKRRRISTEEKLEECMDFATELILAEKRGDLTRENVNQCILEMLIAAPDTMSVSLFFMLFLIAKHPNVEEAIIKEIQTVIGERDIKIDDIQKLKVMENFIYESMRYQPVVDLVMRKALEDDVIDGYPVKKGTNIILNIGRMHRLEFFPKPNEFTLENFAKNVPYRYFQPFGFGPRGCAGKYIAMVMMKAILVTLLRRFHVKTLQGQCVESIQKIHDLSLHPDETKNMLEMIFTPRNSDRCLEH
The experiment can be described thus: Inhibition of recombinant human aromatase at 1 uM preincubated for 10 mins followed by substrate and beta-NADP+ addition and measured for 60 mins by fluorimetric assay relative to letrozole. To be noted: 1 h. The procedure, abridged: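 Fluorimetric kit assay with recombinant human aromatase plus NADPH generating system; compounds at 1 µM final (from 5X in ACN; solvent 0.5% ACN), preincubated 10 min at 37°C.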

Experiment [2] has as its target T1, Aromatase. The experiment can be described thus: Inhibition of recombinant human aromatase preincubated for 10 mins followed by substrate and beta-NADP+ addition and measured for 60 mins by fluorimetric assay. The procedure, abridged:
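Recombinant human aromatase with NADPH generating system, preincubated 10 min at 37°C with inhibitor at 0.01-100 µM final (5X stocks 0.05-500 µM in ACN). Fluorogenic substrate/β-NADP+ added; fluorescence Ex/Em 488/527 nm kinetic 60 min. IC50 from fitted multi-point dose-response curves; mean of triplicate ± RSD.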

The test system of experiment [3] is MCF7. Kind of experiment: Cytotoxicity against human MCF7 cells assessed as cell metabolic activity at 250 uM after 24 hrs by MTT assay relative to control. The format is functional. The procedure, abridged:
(§1)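 MCF7 cells in DMEM high glucose with 10% FBS, 1% pen/strep, seeded 1x10⁴/well, adhered 24 h, then treated 0-250 µM for 24, 48 or 72 h. MTT (1 mg/ml, 1:10 in fresh medium) 4 h at 37°C, 5% CO₂; formazan dissolved in DMSO, OD 540 nm. Expressed as % of DMSO-treated cells (final DMSO <0.2%); three experiments in triplicate (n=9).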

In experiment [4] the test system is MCF7. The experiment can be described thus: Cytotoxicity against human MCF7 cells assessed as active metabolizing cells at 100 uM after 48 hrs by MTT assay relative to control. The format is functional. The procedure, abridged:
as §1
Background: Formazan colour is commonly taken as a measure of viable cells.

The subject of experiment [5] is MCF7. The experiment can be described thus: Cytotoxicity against human MCF7 cells assessed as active metabolizing cells at 250 uM after 48 hrs by MTT assay relative to control. Type of experiment: functional. The procedure, abridged:
as §1

Experiment [6] relates to MCF7. The experiment can be described thus: Cytotoxicity against human MCF7 cells assessed as reduction in cell viability after 72 hrs by MTT assay. The format is functional, cell-based. The procedure, abridged:
as §1

The test system of experiment [7] is MCF7. The experiment can be described thus: Cytotoxicity against human MCF7 cells assessed as LDH release up to 250 uM after 24 hrs by CytoTox 96 Non-Radioactive assay relative to control. Type of experiment: functional. The procedure, abridged: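 MCF7 cells (DMEM high glucose, 10% FBS, 1% pen/strep) seeded 1x10⁴/well, adhered 24 h, then exposed to 0-250 µM for 24 h. Supernatants centrifuged 450xg 4 min; LDH measured by 30-min coupled INT-to-formazan reaction, absorbance 490 and 690 nm. %LDH released = [(A490–B690)/(C–B)]×100, C = positive control cell lysate.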
Background: LDH leaks from cells whose membrane has failed.

For experiment [8], the system named is MCF7. The experiment can be described thus: Cytotoxicity against human MCF7 cells assessed as cell metabolic activity after 24 hrs by MTT assay relative to control. Type of experiment: functional. The procedure, abridged: as §1
The test system of experiment [9] is MCF7. The experiment can be described thus: Cytotoxicity against human MCF7 cells assessed as cell metabolic activity at 10 uM after 48 hrs by MTT assay relative to control. Type of experiment: functional. The procedure, abridged:
as §1

In experiment [10] the test system is MCF7. The experiment can be described thus: Cytotoxicity against human MCF7 cells assessed as reduction in cell viability at 100 uM after 24 to 72 hrs by MTT assay. The format is functional, cell-based. The procedure, abridged: as §1

`Cc1ccc(S(=O)(=O)NCCc2c[nH]c3ccccc23)cc1[N+](=O)[O-]`: the inhibition at 1 µM on Aromatase [1] was 30.6%.

As for `O=S(=O)(NCc1ccc2[nH]ccc2c1)c1ccccc1`, the inhibition at 1 µM on Aromatase [1] came out at 20.7%.

In the case of `O=S(=O)(Cc1ccccc1)Nc1ccc2[nH]ccc2c1`, the inhibition at 1 µM at Aromatase [1] is 129%. Besides, the pIC50 on Aromatase [2] was 6.80. The Activity with MCF7 [3] is given as 38.62%; in the experiment on MCF7 [4], 19.53%; with MCF7 [5], 20.08%; in the experiment on MCF7 [7], 35 - 40%; with MCF7 [8], 45%; with MCF7 [9] it was 40 - 45%. For the same molecule, the inhibition entry in the experiment on MCF7 [6] is “Dose-dependent effect”.

Consider `Cc1ccc(S(=O)(=O)NCCc2c[nH]c3ccccc23)cc1`, for which, at Aromatase [1], the inhibition at 1 µM worked out at 43.5%.

With `O=S(=O)(Cc1ccccc1)Nc1ccc2cc[nH]c2c1`, the inhibition at 1 µM at Aromatase [1] came to 15.3%.

In the case of `O=S(=O)(Cc1ccccc1)NCCc1c[nH]c2ccccc12`, the inhibition at 1 µM on Aromatase [1] is 75.2%. The pIC50 at Aromatase [2] is 6.12. Further, the inhibition entry with MCF7 [10] was “Active”. The Activity is reported as 35 - 40% in the experiment on MCF7 [7], 45% in the experiment with MCF7 [8] and 40 - 45% with MCF7 [9].

Turning to `O=[N+]([O-])c1cccc(S(=O)(=O)Nc2ccc3cc[nH]c3c2)c1`, the inhibition at 1 µM on Aromatase [1] was 18.6%.

For the molecule `O=S(=O)(NCCc1c[nH]c2ccccc12)c1ccccc1`, at Aromatase [1], the inhibition at 1 µM is 110%. Further, the pIC50 on Aromatase [2] is 6.70. Further, the inhibition entry with MCF7 [10] was “Active”. Further, the Activity with MCF7 [7] is given as 35 - 40%; in the experiment on MCF7 [8], 45%; with MCF7 [9], 40 - 45%.

For `O=S(=O)(Cc1ccccc1)NCc1ccc2[nH]ccc2c1`, the inhibition at 1 µM at Aromatase [1] turned out to be 16.4%.

In the case of `Cc1ccc(S(=O)(=O)Nc2ccc3cc[nH]c3c2)cc1`, the inhibition at 1 µM at Aromatase [1] stood at 83.2%. Besides, at Aromatase [2], the negative-log IC50 (pIC50) was 6.31. Besides, the Activity with MCF7 [3] is 36.63%; in the experiment with MCF7 [4] it was 20.78%; with MCF7 [5] it was 22.08%; in the experiment with MCF7 [7], 35 - 40%; in the experiment on MCF7 [8], 45%; in the experiment with MCF7 [9], 40 - 45%. Further, the inhibition entry in the experiment on MCF7 [6] was “Dose-dependent effect”.

On to `Cc1ccc(S(=O)(=O)NCc2ccc3[nH]ccc3c2)cc1`, for which the inhibition at 1 µM on Aromatase [1] was found to be 33.4%.

As to `N#Cc1ccc(S(=O)(=O)NCCc2c[nH]c3ccccc23)c(Cl)c1`, the inhibition at 1 µM on Aromatase [1] worked out at 19.7%.

Take `Cc1ccc(S(=O)(=O)Nc2ccc3[nH]ccc3c2)cc1[N+](=O)[O-]`: on Aromatase [1], the inhibition at 1 µM worked out at 12.8%.
